Source: ChEMBL document CHEMBL3526154, “Metabolism, pharmacokinetics, tissue distribution, and stability studies of the prodrug analog of an anti-hepatitis B virus dinucleoside phosphorothioate” (Drug Metab Dispos, 2012)

Legend:
[1] = test system: Liver microsome; experiment: (§1) Drug metabolism in human liver microsomes assessed as Rp,Sp-dinucleotide-1 (O-((2R,3S,5R)-5-(6-amino-9H-purin-9-yl)-3-hydroxytetrahydrofuran-2-yl)methyl O-(2R,3R,4R,5R)-5-(2,4-dioxo-3,4-dihydropyrimidin-1(2H)-yl)-2-(hydroxymethyl)-4-methoxytetrahydrofuran-3-yl S-hydrogen phosphorothioate) metabolite formation at 10 uM incubated up to 8 hrs by HPLC analysis; type: ADME
Method in brief: (§2)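 Microsomes (1 mg/ml) pretreated 15 min on ice with alamethicin (10 µg/ml). Incubated with prodrug (10 µM final), NADPH 1.3 mM and UDP-GlcUA 5 mM in PBS at 37°C with shaking. Sampled at 1, 4, 6 and 8 h and quenched with acetonitrile. Supernatant lyophilised, reconstituted in water, analysed by C18 HPLC and by LC/MS.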

[2] = as §1, with “S9 fraction” for “microsomes”, “uM” for “uM incubated up to 8 hrs”, “LC/MS” for “HPLC”; type: ADME, subcellular; conditions: s9, 10 µM
Method in brief: (§3)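 Pooled human liver S9 (1 mg/ml) pretreated 15 min on ice with alamethicin (10 µg/ml). Incubated with prodrug (10 µM), NADPH 1.3 mM, UDP-GlcUA 5 mM, S-adenosylmethionine 0.1 mM, PAPS 0.1 mM and acetyl-CoA 1 mM in PBS at 37°C with shaking. Sampled at 1, 4 and 6 h, acetonitrile-quenched, then analysed by HPLC and LC/MS.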

[3] = Half life of the compound in simulated gastric fluid by HPLC analysis; type: ADME
Method in brief: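 Stock of 2 mg/100 µl in DMSO; 10 µl added to 200 µl simulated gastric fluid (NaCl, porcine pepsin, HCl, pH 1.2) or simulated intestinal fluid (KH2PO4, NaOH, pancreatin, pH 6.8), 37°C. Aliquots at 15 min, 30 min, 1 h, 3 h were quenched with acetonitrile (SGF neutralised to pH 7.0), centrifuged, lyophilised, reconstituted in water, analysed by C18 HPLC.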

[4] = as §1, with “S9 fraction” for “microsomes”, “uM” for “uM incubated up to 8 hrs”; type: ADME, subcellular; conditions: s9, 10 µM; method in brief: as §3
[5] = test system: Liver microsome; experiment: as §1, with “LC/MS” for “HPLC”; type: ADME; method in brief: as §2
[6] = Time for almost complete conversion of the compound to 1 in simulated intestinal fluid by HPLC analysis
[7] = test system: Liver microsome; experiment: Drug level in human liver microsomes treated with Rp,Sp-dinulceotide-2 at 10 uM incubated up to 8 hrs by HPLC analysis; type: ADME
Method in brief: (§4)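 Liver microsomes 1 mg/ml pretreated with alamethicin 10 μg/ml on ice 15 min; NADPH 1.3 mM and UDP-GlcUA 5 mM added in 1× PBS, substrate 10 μM final. Shaking bath at 37°C; aliquots at 1, 4, 6, 8 h quenched with acetonitrile, centrifuged, supernatant lyophilised and redissolved in water; analysed by C18 HPLC (5–50% acetonitrile/0.1 M NH4OAc gradient) and LC/MS.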

[8] = test system: Liver; experiment: Drug level in human liver S9 fraction treated with Rp,Sp-dinucleotide-2 at 10 uM by LC/MS analysis; type: ADME, subcellular; conditions: s9, 10 µM
Method in brief: (§5)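 Pooled human liver S9 (1 mg/ml), alamethicin-treated (10 μg/ml, 15 min on ice), with NADPH 1.3 mM, UDP-GlcUA 5 mM in 1× PBS; substrate 10 μM final. Incubated 37°C shaking; sampled 1, 4, 6 h, acetonitrile quench, centrifuged, supernatant lyophilised, reconstituted in water; HPLC (C18, 25°C, 5–50% acetonitrile in 0.1 M NH4OAc over 45 min) and LC/MS.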

[9] = Stability of the compound in simulated intestinal fluid by HPLC analysis; type: ADME; conditions: simulated gi fluid
Method in brief: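 Simulated intestinal fluid: KH2PO4 6.8 g/l with NaOH, pancreatin 10 g/l, pH 6.8. DMSO stock (2 mg/100 μl), 10 μl added to 200 μl SIF, 37°C; aliquots at 15 min, 30 min, 1 h, 3 h quenched with acetonitrile, centrifuged, supernatant lyophilised, reconstituted in water, analysed by C18 HPLC.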

[10] = test system: Liver microsome; experiment: Drug level in human liver microsomes treated with Rp,Sp-dinulceotide-2 at 10 uM incubated up to 8 hrs by LC/MS analysis; type: ADME; method in brief: as §4
[11] = test system: Liver; experiment: Drug level in human liver S9 fraction treated with Rp,Sp-dinucleotide-2 at 10 uM by HPLC analysis; type: ADME, subcellular; conditions: s9, 10 µM; method in brief: as §5

SMILES: CO[C@@H]1[C@H](OP(=O)(OC[C@H]2O[C@@H](n3cnc4c(N)ncnc43)C[C@@H]2O)SCOC(=O)OC(C)C)[C@@H](CO)O[C@H]1n1ccc(=O)[nH]c1=O (some centres not stated) [INARIGIVIR SOPROXIL]
- Drug metabolism [1]: metabolite_detected
- Drug metabolism [2]: metabolite_detected
- half-life [3]: > 3 h
- Drug metabolism [4]: metabolite_detected
- Drug metabolism [5]: metabolite_detected
- time for complete conversion [6]: 180 min

SMILES: CO[C@@H]1[C@H](OP(=O)(S)OC[C@H]2O[C@@H](n3cnc4c(N)ncnc43)C[C@@H]2O)[C@@H](CO)O[C@H]1n1ccc(=O)[nH]c1=O (some centres not stated) [INARIGIVIR]
- Drug metabolism [7]: metabolite_detected
- Drug metabolism [8]: metabolite_detected
- Stability [9]: Stable
- Drug metabolism [10]: metabolite_detected
- half-life [3]: < 0.25 h
- Drug metabolism [11]: metabolite_detected
